Source: PubChem
Rows were chosen to be rich in hits. Some 1.8% of all compounds tested hit in one or more screens of this group.
Hck Nef HTS = human Hck-Nef kinase inhibition; inhibition, % at 20 µM; Recombinant Hck-YEEI plus Nef, Z-Lyte FRET kinase assay; hit rate 0.68% among 220,000; P08631; AID 463187;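 active means Hck-Nef kinase inhibition above about 50%, limit read from the data; inactive means inhibition below that limit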
Runt-SMMHC FRET = Runt domain-CBFb-SMMHC interaction inhibition | Cerulean-Runt/Venus-CBFb-SMMHC FRET ratio 530/480, 1 h | inhibition, % at 20 µM | hit rate 0.74% among 220,000;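 active means mean inhibition across duplicate retests at 20 µM reaching about 50%, limit read from the data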;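 further: inhibitors lower the FRET ratio by blocking Runt binding to CBFb-SMMHC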
Target sequence (Q01196 whole entry, looked up, the tested form may be a part): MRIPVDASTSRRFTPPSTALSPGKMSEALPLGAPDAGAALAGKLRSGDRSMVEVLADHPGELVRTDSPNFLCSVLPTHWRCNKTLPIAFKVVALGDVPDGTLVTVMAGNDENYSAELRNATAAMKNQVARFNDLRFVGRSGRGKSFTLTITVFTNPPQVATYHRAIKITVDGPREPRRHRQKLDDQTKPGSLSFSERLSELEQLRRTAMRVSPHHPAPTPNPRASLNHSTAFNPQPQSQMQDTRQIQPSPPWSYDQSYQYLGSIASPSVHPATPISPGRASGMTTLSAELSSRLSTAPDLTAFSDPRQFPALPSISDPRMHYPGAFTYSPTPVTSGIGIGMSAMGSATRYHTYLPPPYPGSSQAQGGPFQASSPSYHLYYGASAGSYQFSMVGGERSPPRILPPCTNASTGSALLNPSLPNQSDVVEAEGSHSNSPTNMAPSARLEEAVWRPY
Target sequence (Q13951 whole entry, looked up, the tested form may be a part): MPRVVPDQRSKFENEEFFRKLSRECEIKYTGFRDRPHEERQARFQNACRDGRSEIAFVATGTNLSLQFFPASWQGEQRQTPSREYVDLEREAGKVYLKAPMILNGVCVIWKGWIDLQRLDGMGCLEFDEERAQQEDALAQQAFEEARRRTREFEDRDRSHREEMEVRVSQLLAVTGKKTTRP
RanGTP-Impb inh = inhibitors of RanGTP-importin-beta interaction, primary screen, biochemical, FRET, CFP-Ran, YFP-importin-beta, homogeneous; cell-free CFP-Ran/YFP-importin-beta FRET ratio; inhibition, % (concentration not given with the values); hit rate 1.1% among 300,000; AID 2216;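 active means more than half of the replicate wells show a fall in the fluorescence ratio signal beyond about 16%, limit read from the data, passing the limit was not always enough; inconclusive means exactly half of the replicate wells pass the set limit; inactive means fewer than half of replicates pass the limit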
Runt-CBFb FRET = inhibitors of human RUNX1 Runt domain binding to CBFb. Q01196+Q13951. Cerulean-Runt/Venus-CBFb FRET ratio 530/480, 1 h. inhibition, % at 20 µM. hit rate 0.46% among 220,000. AID 1496;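 active means inhibition over about 50% at 20 µM in the single-dose screen, limit read from the data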
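Measured by: fluorescence energy transfer, 422 nm excitation, 530/480 nm emission; Assay system: Cerulean-Runt domain; Medium: Tris pH 7.5 buffer with BSA; Measure: loss of energy transfer signal; Controls: 5 µM unlabeled CBFb as full-inhibition high control; Incubation: protein complex preformed 1 h, compound exposure 1 h, room temperature, dark.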
Hck Nef conf = confirmation of Hck-Nef kinase inhibitors | shares compounds with Hck Nef HTS | Recombinant Hck-YEEI:Nef, Z-Lyte FRET kinase assay | calls only at 10 µM | hit rate 28% among 1,300;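 active means average inhibition of at least 50%, with Z-scores no higher than 3 in both the phospho-tyrosine peptide and fluorescence counterscreens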
Hits are given with their value; i = inactive; ? = inconclusive; nt = not tested or not shown; + = active, no number.

SMILES	Hck Nef HTS	Runt-SMMHC FRET	RanGTP-Impb inh	Runt-CBFb FRET	Hck Nef conf
Fc1cccc(CSc2nc3ncccc3[nH]2)c1	i	i	i	i	nt
COc1c(O)cc2oc(-c3ccc(O)cc3)cc(=O)c2c1O	90.5	i	i	i	+
Cc1ccc(NC(=O)Cn2c(O)c(N=NC(=O)c3cc4ccccc4cc3O)c3ccccc32)cc1	51.2	i	nt	i	i
CCOC(=O)c1c[nH]n(-c2ccccc2)c1=O	i	i	i	i	nt
COc1ccc(CCN2CC(C(=O)Nc3cc(F)ccc3F)CC2=O)cc1OC (configuration not stated)	nt	nt	i	nt	nt
Nc1cccc(Oc2ccc3c(c2)C(=O)NC3=O)c1	nt	nt	i	nt	nt
COc1ccc2[nH]c(=O)cc(C(=O)O)c2c1	i	i	i	i	nt
COc1ccc(Nc2cc(C)c3ccc(O)cc3n2)cc1	i	i	i	i	nt
O=C(NCC1CCCO1)c1ccc(COc2ccccc2)o1 (configuration not stated)	nt	nt	i	nt	nt
O=C(NN1C(=O)/C(=C/C=C/c2ccco2)SC1=S)c1ccccc1O	82.6	i	i	i	+
Cc1cccn2c(=O)c3cc(C#N)c(=O)n(CC4CCCO4)c3nc12 (configuration not stated)	+	60.4	nt	i	nt
Nc1ccc(S(=O)C(F)(F)F)cc1 (configuration not stated)	i	i	i	i	nt
O=c1ccc(-c2ccc(S(=O)(=O)Nc3ccc(F)cc3)o2)n[nH]1	nt	nt	i	nt	nt
CCn1c(=N)c(S(=O)(=O)c2ccc(Cl)cc2)cc2c(=O)n3ccccc3nc21	i	nt	i	nt	nt
CC(C)c1ccc(N(CC(=O)NCc2ccco2)C(=O)CCC(=O)Nc2nccs2)cc1	nt	nt	i	nt	nt
CCOC(=O)/C(C#N)=C/c1c(Oc2cccc(C)c2)nc2c(C)cccn2c1=O	i	i	i	i	nt
CCOCCSc1n[nH]c(=O)n1CCc1ccccc1	nt	nt	i	nt	nt
CC(C)n1cnc2c(Nc3ccc(C(=O)O)cc3)nc(Cl)nc21	52.8	i	i	i	i
Cc1ccc(S(=O)(=O)N2CCOCC2)cc1NC(=O)COC(=O)c1cccnc1Cl	i	i	i	i	nt
CCCCn1c(N)c(N(CCOC)C(=O)COc2ccc(Cl)cc2)c(=O)[nH]c1=O	i	i	i	i	nt
CN1CCc2nc(NC(=O)c3cccc(S(=O)(=O)N4CCc5ccccc54)c3)sc2C1	i	84	48	i	nt
CCOC(=O)c1cnc2ccc(OCC)cc2c1N1CCN(c2ccccc2OC)CC1	77	i	i	i	+
COc1ccc2c(c1)C=C(CN1CCN(C3CCCC3)C(CCO)C1)CO2 (configuration not stated)	i	i	i	i	nt
COC(=O)c1sc(C(C)(C)C)cc1CSc1ccccc1	i	i	i	i	nt
CCc1nnc(NC(=O)CSc2nnc(-c3ccccc3O)n2CC)s1	i	i	i	i	nt
SMILES	Hck Nef HTS	Runt-SMMHC FRET	RanGTP-Impb inh	Runt-CBFb FRET	Hck Nef conf
CCN(CC)c1ccc(NC(=O)Cn2c(C(C)NC(=O)c3ccccc3)nc3ccccc32)cc1 (configuration not stated)	i	i	i	i	nt
Cc1cccc(NC(=O)c2cc3cc([N+](=O)[O-])ccc3s2)n1	51.1	i	?	i	i
COc1ccc(/C=C2\SC(=N)N(c3ccc(F)cc3)C2=O)cc1OC	62.6	i	i	i	+
Cc1cccn2c(=O)c3cc(C(=O)NC4CCCCC4)c(=N)n(Cc4ccccc4)c3nc12	nt	nt	186.0	nt	nt
C#CCOc1c(Cl)cc(C2C3=C(CCCC3=O)N(CC(=O)O)C3=C2C(=O)CCC3)cc1OC	nt	nt	127	nt	nt
c1ccc(CNc2c3ccccc3nc3ccccc23)cc1	nt	nt	91.3	nt	nt
Cc1ccccc1NS(=O)(=O)c1nnc(NC(=O)CC(C)C)s1	nt	nt	i	nt	nt
Cc1nn(C)c(C)c1NC(=O)CSc1nc(-c2ccccc2Cl)nc2c1cnn2-c1ccccc1	83.2	i	i	i	i
O=C(Nc1ccc(-n2nncc2-c2ccco2)cc1)c1cccc(F)c1	i	i	i	i	nt
Cc1cccc(C)c1N(CC(=O)NC1CCCCC1)C(=O)c1csnn1	nt	nt	i	nt	nt
Cc1cc(-c2csc(NC(=O)c3cc4ccccc4o3)n2)c(C)n1C	59.4	i	i	i	i
Cc1ccc2nc3c(cc(C(=O)NCC4CCCO4)c(=N)n3CC3CCCO3)c(=O)n2c1 (configuration not stated)	nt	nt	175	nt	nt
COc1cc2ncnc(NCc3cccs3)c2cc1OC	56.8	i	i	i	i
O=C(/C=C/N1CCOCC1)c1ccc(-c2ccccc2)cc1	66.2	i	i	i	i
Nc1cc(C(=O)OCC(=O)NCCNC(=O)COC(=O)c2ccc(Cl)c(N)c2)ccc1Cl	nt	nt	i	nt	nt
Cc1cccc(/C=N\Nc2cn[nH]c(=O)c2Cl)c1	i	i	i	i	nt
CN1CCc2c(sc(NC(=O)c3ccc(S(=O)(=O)N4CCc5ccccc54)cc3)c2C(N)=O)C1	i	i	i	i	nt
CCOc1cc(C2C3=C(CCCC3=O)N(CC(=O)O)C3=C2C(=O)CCC3)ccc1OC	nt	nt	i	nt	nt
CCN1C(=O)c2cccc3c(S(=O)(=O)NCC4CCCO4)ccc1c23 (configuration not stated)	i	i	18.2	i	nt
S=c1[nH]nc(-c2cccc(Cl)c2)n1/N=C/c1ccc(-c2ccccc2Br)o1	57.8	i	?	i	i
CCCn1cc(CN2CCC(n3nccc3NC(=O)CCOc3ccccc3)CC2)c(C)n1	nt	nt	i	nt	nt
O=C(CN(c1ccccc1)S(=O)(=O)c1ccccc1[N+](=O)[O-])N1CCCC1	nt	nt	i	nt	nt
CC1(C)CC(=O)C=C(NNC(=O)c2ccccc2)C1	i	i	?	i	nt
CCN(CC(=O)NC1CCS(=O)(=O)C1)S(=O)(=O)c1ccccc1Cl (configuration not stated)	nt	nt	i	nt	nt
CC(=O)N1CCc2c(sc(NC(=O)CN3C(=O)c4ccccc4C3=O)c2C(N)=O)C1	i	i	i	i	nt
SMILES	Hck Nef HTS	Runt-SMMHC FRET	RanGTP-Impb inh	Runt-CBFb FRET	Hck Nef conf
Cc1cc2nc3n(c2cc1C)CCCN3	nt	nt	i	nt	nt
Cc1cc(/C=C2\SC(=Nc3ccc(F)cc3)NC2=O)c(C)n1-c1ccc(S(N)(=O)=O)cc1	65	i	?	i	+
CC1(NC(=O)Cc2ccc(S(=O)(=O)N3CCOCC3)s2)CCS(=O)(=O)C1 (configuration not stated)	nt	nt	i	nt	nt
O=C(CSc1nc(-c2ccc(F)cc2)nc2c1Cc1ccccc1O2)Nc1ccc(C(=O)O)cc1	145	i	nt	i	+
O=C1OC[C@H](Cc2ccc3c(c2)OCO3)/C1=C\c1ccc2c(c1)OCO2	nt	nt	i	nt	nt
O=C(c1c[nH]c(C(=O)C(Cl)(Cl)Cl)c1)c1ccccc1Br	79.3	i	i	i	i
COc1ccc(/C=N/Nc2ncnc3c2[nH]c2ccc(C)cc23)c(OC)c1OC	68.8	i	i	i	+
CC1CCN(CCCNC(=O)C2CCN(S(=O)(=O)N3CCC4(CC3)OCCO4)CC2)CC1	nt	nt	i	nt	nt
CCCCCCc1cc2cc(C(=O)Nc3ccccc3)c(=O)oc2cc1O	72	58	117	113	i
Cc1cc(C)c(Nc2cc(S(=O)(=O)O)c(N)c3c2C(=O)c2ccccc2C3=O)c(C)c1	84.4	i	nt	i	+
Cc1ccc(/C=C2\SC(=S)N(/N=C/c3cc([N+](=O)[O-])ccc3O)C2=O)o1	142	i	i	i	+
O=C(O)/C=C/c1coc2ccccc2c1=O	i	i	35	i	nt
C[C@H](NC(N)=O)C(=O)Nc1ccc2c(c1)OCO2	i	i	i	i	nt
